According to ChEMBL document CHEMBL1932987, “Straightforward palladium-mediated synthesis and biological evaluation of benzo[j]phenanthridine-7,12-diones as anti-tuberculosis agents” (Eur J Med Chem, 2012):
In brackets after ≈: the same amount, converted by molar mass. Activity calls are given as the source filed them. No cut-off for these calls is given here.

Experiments:
[1] = Cytotoxicity against human HepG2/C3A cells after 24 hrs by neutral red uptake assay; assay type: cell-based
In short: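 C3A hepatocytes in DMEM + 10% FCS, 40,000 per well, recovered at 37 °C, 5% CO2. Exposed 24 h to final 10, 3, 1, 0.3, 0.1 µM from 1 mM DMSO stocks. Neutral red added for 3 h, extracted with ethanol/acetic acid, OD read at 530 nm with 620 nm reference. IC50 = 50% neutral red uptake.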

[2] = Selectivity index, ratio of IC50 for human HepG2/C3A cells to MIC50 for Mycobacterium tuberculosis H37Rv; assay type: functional
In short: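 Selectivity index is the IC50 from the C3A neutral red uptake assay divided by the MIC50 against luminescent M.tb. H37Rv.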

[3] = system: Mycobacterium tuberculosis; assay: Antimycobacterial activity against Mycobacterium tuberculosis H37Rv expressing pSMT1 after 1 to 7 days by luminescent assay; assay type: functional
In short: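 Luminescent M.tb. H37Rv carrying pSMT1 (luxAB, hsp60 promoter) in 7H9 + 10% FCS. Bacteria filtered, recovered 1 h at 37 °C, 5% CO2, added at 50,000 RLU/ml. Serial dilutions from 1 mM DMSO stocks, triplicate wells. Luminometry after 1, 3 and 7 days; MIC50 = 50% growth reduction.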

Salmonella typhimurium = assay: Genotoxicity in Salmonella Typhimurium expressing episomal lux operon assessed as concentration required to cause toxicity in presence of S9 fraction; assay type: organism-based; conditions: salmonella enterica subsp. enterica serovar typhimurium
In short: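 VITOTOX with genetically engineered Salmonella typhimurium strains, with or without S9 from aroclor-treated rat liver. Genotoxicity reported by a luxCDABE reporter under the RecN promoter. Tested at 10, 1 and 0.1 µM; lowest concentration showing cytotoxicity recorded.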

[4] = system: Mycobacterium tuberculosis; assay: Antimycobacterial activity against Mycobacterium tuberculosis H37Rv expressing pSMT1 after 1 to 7 days by BACTEC 460-TB assay; assay type: functional
In short: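 Radiometric BACTEC 460-TB culture of M.tb. H37Rv in 7H9-based medium. Pre-culture grown to GI 300, then inoculated into a fresh vial with serial compound dilutions made at 40x final concentration from 1 mM DMSO stocks. GI (14C-palmitate to 14CO2) read daily against untreated inocula diluted 100-fold at inoculation. MIC99 taken as 99% inhibition. Each measurement done at least twice.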

[5] = system: Mycobacterium tuberculosis; assay: Antimycobacterial activity against Mycobacterium tuberculosis H37Rv infected in mouse J774 cells assessed as reduction of parasite growth at 1 uM after 7 days by luminescence assay; assay type: functional; design: scale not given: the % may be the effect or the level left
In short: (§1)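 Murine J774 macrophages, 100,000 per well, recovered overnight, then infected with luminescent M.tb. H37Rv (10^4 CFU, MOI 0.1) in DMEM with penicillin and Fungizone. Cells treated with compound at final 10, 3, 1, 0.3, 0.1 µM. Monolayers lysed after 1, 3 or 7 days; intracellular bacteria read by luminometry of lysate. Triplicate cultures, mean RLU.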

[6] = system: Mycobacterium tuberculosis; assay: Antimycobacterial activity against Mycobacterium tuberculosis H37Rv infected in mouse J774 cells assessed as reduction of parasite growth at 1 uM after 3 days by luminescence assay; assay type: functional; design: scale not given: the % may be the effect or the level left; in short: as §1
[7] = system: Mycobacterium tuberculosis; assay: Antimycobacterial activity against Mycobacterium tuberculosis H37Rv infected in mouse J774 cells assessed as reduction of parasite growth at 0.3 uM after 7 days by luminescence assay; assay type: functional, organism-based; in short: as §1
[8] = Induction of DNA fragmentation in human HepG2/C3A cells at 0.3 uM after 24 hrs by alkaline comet assay (reference value: 3.69%); assay type: toxicity, cell-based
In short: (§2)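 Alkaline comet assay on C3A cells, 100,000 per well, pre-incubated 24 h with compound at 3, 1, 0.3 or 0.1 µM. Cells embedded in agarose on slides, lysed 1 h, electrophoresed 20 min at 300 mA, neutralized, stained with gel red. % tail DNA measured by fluorescence microscopy; compared with negative control by Mann-Whitney U test.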

[9] = Cytotoxicity against mouse J774 cells assessed as viability at 1 uM after 7 days by neutral red uptake assay; assay type: cell-based; conditions: read-out: Activity
In short: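 Uninfected J774 macrophages exposed to compound in parallel with the infection assay; viability read by neutral red uptake over the same exposure period.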

[10] = Induction of DNA fragmentation in human HepG2/C3A cells at 1 uM after 24 hrs by alkaline comet assay (reference value: 3.69%); assay type: toxicity, cell-based; in short: as §2
[11] = Induction of DNA fragmentation in human HepG2/C3A cells at 0.1 uM after 24 hrs by alkaline comet assay (reference value: 3.69%); assay type: toxicity, cell-based; in short: as §2
[12] = Induction of DNA fragmentation in human HepG2/C3A cells at 3 uM after 24 hrs by alkaline comet assay (reference value: 3.69%); assay type: toxicity, cell-based; in short: as §2
[13] = system: Mycobacterium tuberculosis; assay: Antimycobacterial activity against Mycobacterium tuberculosis H37Rv infected in mouse J774 cells assessed as reduction of parasite growth at 1 uM after 1 day by luminescence assay; assay type: functional; design: scale not given: the % may be the effect or the level left; in short: as §1

COc1cccc2c3c(cnc12)C(=O)c1ccccc1C3=O
IC50 [1]: 2400 nM | Selectivity Index [2]: 1.45 | MIC50 [3]: 1.66 µM (≈ 0.48 µg/mL) | Activity (Salmonella typhimurium): 10 µM | MIC99 [4]: 2.74 µM (≈ 0.793 µg/mL)

Cc1cccc2c3c(cnc12)C(=O)c1ccccc1C3=O
IC50 [1]: 3960 nM | Selectivity Index [2]: 1.08 | MIC50 [3]: 3.68 µM (≈ 1.01 µg/mL) | Activity (Salmonella typhimurium): 10 µM | MIC99 [4]: 4.3 µM (≈ 1.18 µg/mL)

Cc1ccc2ncc3c(c2c1)C(=O)c1ccccc1C3=O
IC50 [1]: 1480 nM | Selectivity Index [2]: 1.69 | MIC50 [3]: 0.88 µM (≈ 0.24 µg/mL) | Activity (Salmonella typhimurium): 10 µM | MIC99 [4]: 1.53 µM (≈ 0.418 µg/mL)

O=C1c2ccccc2C(=O)c2c1cnc1ccc(F)cc21
IC50 [1]: 1090 nM | Selectivity Index [2]: 1.46 | MIC50 [3]: 0.74 µM (≈ 0.205 µg/mL) | Activity (Salmonella typhimurium): 1 µM | MIC99 [4]: 1.38 µM (≈ 0.383 µg/mL)

COc1ccc2ncc3c(c2c1)C(=O)c1ccccc1C3=O
IC50 [1]: 950 nM | Selectivity Index [2]: 2.22 | MIC50 [3]: 0.43 µM (≈ 0.124 µg/mL) | Activity (Salmonella typhimurium): 10 µM

O=C1c2ccccc2C(=O)c2c1cnc1ccc(Cl)cc21
IC50 [1]: 1560 nM | Selectivity Index [2]: 1.5 | MIC50 [3]: 1.03 µM (≈ 0.303 µg/mL) | Activity (Salmonella typhimurium): 1 µM | MIC99 [4]: 1.35 µM (≈ 0.397 µg/mL)

Cc1ccc2c3c(cnc2c1)C(=O)c1ccccc1C3=O
Activity [5]: 83.5% | IC50 [1]: 3210 nM | Activity [6]: 74.2% | Activity [7]: inactive | Selectivity Index [2]: 15.29 | Activity [8]: 2.52% | viability at 168 h, 1 µM [9]: 92.9% | Activity [10]: 2.15% | MIC50 [3]: 0.21 µM (≈ 0.0574 µg/mL) | Activity [11]: 3.47% | Activity (Salmonella typhimurium): 10 µM | MIC99 [4]: 0.64 µM (≈ 0.175 µg/mL) | Activity [12]: 3.31% | Activity [13]: 47.6%

NNC(=O)c1ccncc1 [ISONIAZID]
MIC50 [3]: 0.54 µM (≈ 0.0741 µg/mL)

O=C1c2ccccc2C(=O)c2c1cnc1ccccc21
IC50 [1]: 1510 nM | Selectivity Index [2]: 1.26 | MIC50 [3]: 1.2 µM (≈ 0.311 µg/mL) | Activity (Salmonella typhimurium): 1 µM | MIC99 [4]: 1.9 µM (≈ 0.493 µg/mL)
